Screens deposited in PubChem BioAssay by The Scripps Research Institute Molecular Screening Center.
OX1R antag-1 – OX1R (human) antagonism. O43613. OX1R-expressing cells, FRET antagonist read-out. inhibition, % at 6.6 µM. 330,000 tested, 1.8% active; in the data active = inhibition mostly above about 38%, no sharp cut-off; inactive = mostly below about 40%;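 also: 0% = agonist challenge alone and 100% = reference antagonist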
GPR7 antagonist – blocks human GPR7 receptor signaling. inhibition, % at 4.4 µM. AID 1861. 290,000 tested, 1.1% active. GPR7-expressing cells, fluorescence antagonist assay. P48145; in the data active = inhibition above about 16%, passing the limit was not always enough;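 also: cells stimulated with the agonist NPW; 0% = agonist with vehicle and 100% = vehicle without agonist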
Target sequence (P48145 whole entry, looked up): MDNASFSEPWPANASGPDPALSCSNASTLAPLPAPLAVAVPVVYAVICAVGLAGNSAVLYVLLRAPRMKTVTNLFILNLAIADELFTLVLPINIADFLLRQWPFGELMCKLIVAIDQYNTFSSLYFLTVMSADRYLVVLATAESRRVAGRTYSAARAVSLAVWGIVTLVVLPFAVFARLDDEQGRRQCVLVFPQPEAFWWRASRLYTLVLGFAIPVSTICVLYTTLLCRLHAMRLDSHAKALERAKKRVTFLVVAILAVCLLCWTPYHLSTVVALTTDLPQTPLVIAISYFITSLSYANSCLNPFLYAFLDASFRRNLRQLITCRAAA
GalR3 antag – blocks the human galanin receptor 3. O60755. HEK293 GalR3-CNG cAMP membrane potential fluorescence; galR3 body fused to GalR1 C-terminus. inhibition, % at 3 µM. 360,000 tested, 0.44% active;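 active = inhibition above the screen-wide average plus 3 SD, cut at about 13% in these data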;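 also: forskolin and galanin both at EC90 stimulate the cells; cAMP rise reported by CNG channel membrane potential dye signal; 0% = forskolin plus galanin with DMSO and 100% = forskolin alone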
Target sequence (O60755 1-299 limits assumed): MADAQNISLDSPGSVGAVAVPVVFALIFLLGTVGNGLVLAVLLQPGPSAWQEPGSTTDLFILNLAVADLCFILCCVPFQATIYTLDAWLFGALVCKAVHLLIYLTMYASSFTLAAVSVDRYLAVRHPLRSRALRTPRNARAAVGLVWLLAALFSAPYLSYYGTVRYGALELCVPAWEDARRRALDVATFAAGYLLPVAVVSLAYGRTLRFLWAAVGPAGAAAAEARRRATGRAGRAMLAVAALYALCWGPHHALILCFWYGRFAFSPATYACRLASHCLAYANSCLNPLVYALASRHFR
OX1R antag-2 – human HCRTR1 antagonism; O43613; 330,000 tested, 0.43% active; CHO/OX1R cells, Fluo-8 calcium fluorescence, orexin A; AID 434989; inhibition, % at 5 µM;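 active = inhibition above its plate's threshold, mean inhibition of all tested compounds on the plate plus 3 SD, cut at about 37% in these data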;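 also: 0% = orexin A challenge wells and 100% = SB-334867-A antagonist wells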
CHO parental Ca – counter-screen for OX1R antagonists: effect in parental CHO cells; parental CHO-K1, ATP-induced calcium, Fluo-8 fluorescence; inhibition, % at 5.6 µM; 330,000 tested, 0.63% active;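 active = inhibition above that plate's mean sample inhibition plus 3 SD, cut at about 26% in these data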;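 also: 0% = ATP-challenged DMSO wells and 100% = DMSO wells without ATP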
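Assay system – parental CHO cells · Reagent – ATP stimulus · Detection – intracellular calcium via Fluo-8 no-wash fluorescent dye · Evaluation – percent inhibition of ATP-evoked calcium rise, normalized to controls · Controls – ATP wells versus no-ATP DMSO wells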
* hit, by the source's call; / = no result shown. An excerpt weighted towards active compounds, which were near 3.1% of everything screened.

SMILES	OX1R antag-1	GPR7 antagonist	GalR3 antag	OX1R antag-2	CHO parental Ca
Cc1ccc(-c2nc3ccccc3o2)cc1NC(=O)Cc1cccs1	0	-1	0	2	2
O=C(Nc1cccc(Cl)c1)Nc1nc(-c2ccccc2)cs1	46	-2	-2	34	37*
CCCCNc1c(-c2ccc(OC)c(SC(C)CC)c2)nc2ccc(C)cn12 (centres undefined)	60*	/	-4	87*	94*
CC(C)N1C(=O)S/C(=C/c2ccc(Sc3nc4ccccc4[nH]3)o2)C1=O	54	-11	-3	56*	71*
Cn1cc(/C=C/c2cc[n+](C)cc2)c2cc(F)ccc21	44*	-15	/	-8	-7
Cc1noc(C)c1C(=O)Nc1nc(-c2cccs2)cs1	15	/	-2	-18	-20
CCCN1CCCCC(NC(=O)COCc2ccccc2)C1=O (centres undefined)	/	/	-1	/	/
O=[N+]([O-])c1ccc(NCCN2CCOCC2)c([N+](=O)[O-])c1	/	0	-8	/	/
COCCn1c(SCC(=O)Nc2ccc3c(c2)OCCO3)nnc1-c1c[nH]c2ccccc12	50*	7	-5	6	-31
Cc1ccc(-c2csc(N3CCC(NS(=O)(=O)c4ccc5c(c4)OCCO5)CC3)n2)cc1	36	0	-6	51*	55*
COc1ccc(NC(=O)COC(=O)Cn2cnc3ccccc32)cc1	1	/	-7	-7	-4
O=C1OC(Nc2cc(Br)cc3cccnc23)c2ccccc21 (centres undefined)	62*	-8	-7	-6	4
O=C(OC1Cn2c(=O)ccc(=O)n2C1)c1ccc([N+](=O)[O-])cc1	45*	6	-6	-10	-5
Cc1ccc(F)c(NC(=O)c2ccc(Cn3cc(Cl)cn3)cc2)c1	6	34*	-4	1	4
CCOc1ccccc1NC(=O)CCNS(=O)(=O)c1cccc2nsnc12	67*	-8	0	-21	-11
O=S(=O)(NCC1CCCO1)c1ccc(-c2ccc(Cl)cc2)cc1 (centres undefined)	24	13	-7	20	36*
COc1c(C)cc(C(=O)C2CCCN(C(=O)c3cc(C)on3)C2)cc1C (centres undefined)	27	-12	-8	-14	-26
Fc1ccc(-n2nnnc2-c2cnc(-c3cccs3)nc2C(F)(F)F)cc1	83*	-15	-4	39	51*
COCc1c(C(=O)N/N=C(/C)c2ccc(OCc3ccccc3)cc2)nnn1-c1nonc1N	10	2	-4	-7	5
Cc1csc(=O)n1CC(=O)OCC(=O)NNC(=O)c1ccccc1	8	-4	3	0	7
CCOC(=O)[C@]12CCC=C1N(CCC1=CCCCC1)C(=O)[C@H](CC(=O)N1CCCC1)C2	/	/	1	/	/
O=C1/C(=N\S(=O)(=O)c2cccs2)C([n+]2cccc(Cc3ccccc3)c2)=C([O-])c2ccccc21	48*	-7	/	33	51*
Cc1ccc(/C=N/N(C)S(=O)(=O)c2ccc(C)cc2)cc1	10	-16	-8	-17	51*
CC(=O)Nc1ccc(S(=O)(=O)N2CCCC2)cc1	15	-7	-11	-3	-9
O=C(OCCN1C(=O)c2ccccc2C1=O)c1cc(S(=O)(=O)N2CCOCC2)ccc1Cl	23	2	6	-10	0
SMILES	OX1R antag-1	GPR7 antagonist	GalR3 antag	OX1R antag-2	CHO parental Ca
CCCNc1nc(Nc2ccc(C)c(Cl)c2)c2cnn(C)c2n1	3	-15	-13	-31	-17
COCC(C)n1c(C)cc(C(=O)COC(=O)c2n[nH]c3ccccc23)c1C (centres undefined)	18	4	-3	-21	-8
CCOC(=O)c1sc(NC(=O)CSc2nc(C)cc(C)n2)c(C#N)c1C	11	-3	-3	-11	-10
COc1ncc(-c2ccc(N3C(c4ccsc4)=Cc4ccc(F)cc4C3CC(C)=O)cc2)cn1 (centres undefined)	/	/	-7	/	/
O=C(/C=C/c1ccc([N+](=O)[O-])cc1)OCC(=O)N1CCCCCC1	33	/	-5	-6	-5
COCC(=O)NC1CCN(CC(=O)Nc2ccccc2[N+](=O)[O-])CC1	31	-7	0	-6	-7
Cc1nc(NC(=O)c2ccccc2)sc1-c1csc(NCc2ccco2)n1	53*	-12	/	4	-5
Cc1nc2ccccc2c2oc(C(=O)N3CCc4ccccc4C3)cc12	35*	-3	-1	-12	-11
Fc1ccc(NCc2nnc(SCc3nnc(-c4ccccc4)o3)n2Cc2ccccc2)cc1	51	-15	1	73*	51*
CCOC(=O)[C@@H]1[C@H]2COc3ccccc3[C@H]2N2C(=O)N(c3ccc(C(F)(F)F)cc3)C(=O)[C@]12C	6	-1	-3	-16	46*
Cn1c(CSc2nc3ccccc3s2)nc2ccccc21	41*	0	-4	-13	-15
CCc1nc(SCC(=O)c2ccc3c(c2)OCCO3)c2ccccc2n1	58*	-4	-4	5	-27
O=[N+]([O-])c1cccc(CON=Cc2ccccc2O)c1	/	/	-3	/	/
Cc1cc(NC(=O)c2ccc([N+](=O)[O-])cc2)n(CCC#N)n1	46*	-6	-7	-4	9
COc1ccc(CC(=O)Nc2ccc(NC(=O)c3ccccc3F)cc2)cc1	2	-1	-6	22	58*
Cc1cccc(C)c1NC(=O)CN(c1c(C)cccc1C)S(C)(=O)=O	/	/	-6	/	/
CCn1c(Cn2nnc(-c3ccccc3)n2)nnc1SCC(=O)Nc1cccc(C(C)=O)c1	56*	1	0	8	-8
CC(C)Oc1ccc(CN2CCC2(C)C(=O)Nc2cccc3cccnc23)cc1 (centres undefined)	/	/	1	/	/
O=S1(=O)N[C@H](c2ccccc2)COc2cc(Br)ccc21	/	/	1	/	/
CC(NC(=O)c1c(N)[nH]c(C(=O)c2ccccc2)c1-c1ccccc1Br)c1cccc2ccccc12 (centres undefined)	/	/	-7	/	/
Cc1[nH]c2ccccc2c1/C=N/NC(=O)c1cc(-c2cccs2)[nH]n1	57*	-5	-3	0	-10
CCC(=O)Nc1ccc2c(c1)OC[C@@H](C)N(Cc1ccccc1F)C[C@@H](C)[C@@H](OC)CN(C)C2=O	/	/	0	/	/
CN(Cc1ccccc1)C(=O)c1cccc(NC(=O)Cc2ccc(NC(=O)C3CCCN(S(=O)(=O)c4cccc([N+](=O)[O-])c4)C3)cc2)c1 (centres undefined)	/	/	-8	/	/
Cn1cc(C=O)c2cc(F)ccc21	12	4	0	-10	-3
CC(CNC(=O)c1cc(COc2ccc3ncccc3c2)on1)c1ccccc1 (centres undefined)	57*	3	-2	33	58*
O=C(C1=C(O)C(=O)N(CCN2CCOCC2)C1c1ccccn1)c1cccs1 (centres undefined)	59*	-6	2	-5	3
